Source: PubChem BioAssay (several laboratories)
This is a sample that favours compounds with a hit; in the whole collection about 2.6% have one here.
MC4R antagonist: MC4R antagonists of cAMP signaling, primary screen, cell-based, TR-FRET, antagonist arm of biased-ligand search; Melanocortin receptor 4 (Homo sapiens), P32245; MC4R-expressing cells, MTII-stimulated cAMP, LANCE TR-FRET; inhibition, % at 6.5 µM; actives 0.48% (n = 360,000); AID 540295, 2011;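 active means inhibition above its plate's cutoff, the mean of tested wells on that plate plus 3 SD, cut at about 29% in these data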
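Assay system: human MC4R-expressing U2OS cells; reagent: Melanotan II stimulation of cells; dosing: 6.5 µM single dose; timing: compound 30 min, challenge 1 h, detection 1 h; signal: TR-FRET cAMP assay; replicates: one well per compound, no replicates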
iPSC survival up: enhancers of single-cell hiPSC survival, primary screen, ATPlite luminescence | 100% = ROCK inhibitor wells, 0% = DMSO | survival enhancement, % at 20 µM | actives 0.044% (n = 360,000); in the data active means survival enhancement above about 18%;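 further: cells exposed to compounds for 16 hours before the ATP read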
MC4R barr agon: MC4R agonists recruiting beta-arrestin, primary screen, cell-based, luminescence, agonist arm of biased-ligand search | U2OS MC4R beta-arrestin complementation; percent of melanotan II response, DMSO zero | activation, % at 8.9 µM | actives 0.98% (n = 360,000) | AID 540308, 2011;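 active means activation above a per-plate cutoff, the mean activation of sample wells on that plate plus 3 SD, cut at about 8% in these data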
Granule exo inh: LAMP-1 surface exposure blockers, TALL-104 cells – cell-based, flow cytometry, MLPCN library, primary screen. TALL-104 LAMP-1 surface exposure; cells stimulated with thapsigargin and PMA. inhibition, % at 10 µM. actives 0.66% (n = 360,000). AID 651702, 2012;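 active means inhibition above about 55%, limit read from the data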
ABCB6 inh MLPCN: ABCB6 transporter inhibitors, primary screen, K562-ABCB6 cells, flow cytometry, MLPCN library; ATP-binding cassette sub-family B member 6 (Homo sapiens), Q9NP58; K562-ABCB6 porphyrin accumulation, 1 h; hits give low values; fluorescence ratio to DMSO, % at 10 µM; actives 0.19% (n = 360,000); AID 602162, 2011;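 active means fluorescence ratio to DMSO below 75%, the collection mean minus 3 SD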;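 further: signal is porphyrin accumulated inside mitochondria; lower ratio means ABCB6 inhibition with less porphyrin fluorescence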
Target sequence (Q9NP58 whole entry, looked up): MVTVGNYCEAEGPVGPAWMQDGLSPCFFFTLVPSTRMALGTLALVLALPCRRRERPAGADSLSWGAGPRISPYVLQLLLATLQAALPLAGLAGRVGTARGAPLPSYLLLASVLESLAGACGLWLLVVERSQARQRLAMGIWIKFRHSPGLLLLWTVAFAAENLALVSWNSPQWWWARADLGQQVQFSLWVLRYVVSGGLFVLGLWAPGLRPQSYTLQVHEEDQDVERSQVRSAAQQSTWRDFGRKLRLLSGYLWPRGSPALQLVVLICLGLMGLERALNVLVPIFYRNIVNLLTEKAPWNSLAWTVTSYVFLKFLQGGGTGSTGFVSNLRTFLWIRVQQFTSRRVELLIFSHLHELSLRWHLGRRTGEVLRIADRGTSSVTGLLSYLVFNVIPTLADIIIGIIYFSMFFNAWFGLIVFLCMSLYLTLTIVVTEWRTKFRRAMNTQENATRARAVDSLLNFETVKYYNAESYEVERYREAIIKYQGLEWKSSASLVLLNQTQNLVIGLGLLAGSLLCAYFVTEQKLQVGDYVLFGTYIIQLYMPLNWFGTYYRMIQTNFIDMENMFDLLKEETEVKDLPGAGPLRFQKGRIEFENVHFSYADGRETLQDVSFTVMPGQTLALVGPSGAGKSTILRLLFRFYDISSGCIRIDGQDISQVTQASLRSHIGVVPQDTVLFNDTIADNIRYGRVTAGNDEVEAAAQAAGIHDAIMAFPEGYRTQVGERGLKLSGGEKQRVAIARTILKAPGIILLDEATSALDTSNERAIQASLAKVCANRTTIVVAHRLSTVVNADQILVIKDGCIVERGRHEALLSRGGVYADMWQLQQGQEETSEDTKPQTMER
TbMetRS inhib: T. brucei MetRS inhibitors, primary screen, biochemical, luminescence; methionyl-tRNA synthetase (Trypanosoma brucei brucei); purified T. brucei MetRS, ATP depletion, Kinase-Glo luminescence; inhibition, % at 11.9 µM; actives 0.4% (n = 360,000); AID 624268, 2012;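 active means inhibition above a per-plate cutoff of the control wells' mean inhibition plus 3 SD, cut at about 5.5% in these data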
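Material – parasite MetRS enzyme · Medium – HEPES-MgCl2-KCl buffer plus DTT, spermine, BSA, pyrophosphatase · Reagent – ATP, methionine and E. coli bulk tRNA substrates · Times – 15 min enzyme-compound preincubation, 2 h reaction, 10 min detection, 25 °C · Measured by – luminescence of leftover ATP · Evaluation – percent inhibition relative to median high and low control wells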
Granule exo CP1: inhibitors of lytic granule exocytosis, confirmation, TALL-104 cells, flow cytometry, Cherry Pick01; shares compounds with Granule exo inh; inhibition, % at 10 µM; LAMP-1 externalization; stimulated with PMA plus thapsigargin; actives 11% (n = 1,500); in the data active means inhibition above about 60%
A number is an active result; n = inactive; x = no result given; ! = not active in a repeat.

SMILES	MC4R antagonist	iPSC survival up	MC4R barr agon	Granule exo inh	ABCB6 inh MLPCN	TbMetRS inhib	Granule exo CP1
Cc1ccc(CC(=O)N(C)CC(=O)Nc2ccc(N3CCOCC3)cc2)cc1C	n	n	n	n	n	n	x
CC(C)Oc1ccc(F)cc1-c1cc(C(=O)NCc2cccs2)[nH]n1	n	n	n	n	n	n	x
CCc1ccc(NC(=O)CN2CCCN(S(=O)(=O)c3ccc(F)cc3)CC2)cc1	n	n	n	n	n	n	x
CCOc1ccccc1CNC(c1ccccc1)c1ccccc1	n	n	n	59	n	n	n
CCOc1ccc(N(CC(=O)NC2CCC(C)CC2)S(=O)(=O)c2c(C)noc2C)cc1 (centres undefined)	n	n	n	n	n	n	x
Cc1cc(Br)ccc1OCc1nnc(-c2ccccc2)o1	n	n	n	73	n	n	n
O=C(CCS(=O)(=O)c1ccccc1)N1CCCc2ccccc21	n	n	n	74	n	n	n
Clc1ccc(CNc2ccc(N3CCN(Cc4ccccc4)CC3)cc2)cc1	n	n	n	67	n	n	n
OCc1ccccc1OCCCN1CCC(Cc2ccccc2)CC1	n	n	n	69	n	n	n
NC(=O)CC[C@H](NC(=O)c1ccc(F)cc1)C(=O)OCC(=O)NCc1ccc(F)cc1	n	n	n	57	n	n	n
O=C(c1cccs1)N1CCCC(c2nc3c(nnn3Cc3c(Cl)cccc3Cl)c(=O)[nH]2)C1 (centres undefined)	n	n	n	77	n	n	n
COc1ccc([N+](=O)[O-])cc1Nc1c2ccccc2nc2ccccc12	n	n	n	73	n	n	73
O=C1CCCc2c1[nH]c1ccccc21	n	n	n	n	n	n	x
CCCCn1c(=O)[nH]c(=O)c2c1ncn2Cc1ccco1	n	n	n	n	n	n	x
O=C(COC(=O)CC1CC2CCC1C2)NCc1ccc(Cl)cc1 (centres undefined)	n	n	n	63	n	n	n
CCC1Oc2ccc(C)cc2N(CC(=O)N(Cc2ccc(C)o2)C2CCCC2)C1=O (centres undefined)	n	n	n	66	n	n	n
O=C(c1ccco1)N(CCC(c1ccccc1)c1ccco1)Cc1ccc(F)cc1 (centres undefined)	n	n	n	59.0	n	n	n
O=C(NCCCN1CCCC1=O)c1cc(=O)c2ccccc2o1	n	n	n	n	n	n	x
COc1ccc(NS(=O)(=O)c2ccc3c(c2)NC(=O)CC(=O)N3)cc1OC	n	n	n	n	n	n	x
CCN(CC(=O)NCc1cccs1)C(=O)CCOc1ccccc1C	n	n	n	n	n	n	x
N=c1c2c(-c3ccccc3)c(-c3ccccc3)n(Cc3ccco3)c2ncn1Cc1ccco1	n	n	n	91.0	n	n	n
CCOC(=O)C1(Cc2cccc(Cl)c2)CCCN(C(=O)c2c(CC)noc2C)C1 (centres undefined)	n	n	n	59.2	n	n	n
COc1ccc(-c2cnc3c(NC=O)cc(-c4ccc(C(=O)N5CCOCC5)cc4)cn23)cc1OC	n	n	n	n	n	n	x
CC(C)OC(=O)c1cc(Cl)c(=O)n(Cc2ccc(Cl)cc2Cl)c1	n	n	n	n	n	n	x
CCc1noc(C)c1C(=O)Nc1ccc(-c2nnc3n2CCCCC3)cc1	n	n	n	n	n	n	x
SMILES	MC4R antagonist	iPSC survival up	MC4R barr agon	Granule exo inh	ABCB6 inh MLPCN	TbMetRS inhib	Granule exo CP1
COC(=O)Nc1ccc(S(=O)(=O)NC2CCS(=O)(=O)C2)cc1 (centres undefined)	n	n	n	64	n	n	n
COc1cc(C(c2nnnn2C(C)(C)C)N2CCN(c3nc4ccccc4s3)CC2)ccc1O (centres undefined)	n	n	n	58	n	n	n
Cc1ccc(-c2cc(C(=O)Nc3cccnc3)c3ccccc3n2)o1	n	n	n	82	n	n	n
Nc1cnccc1Oc1cccc(C(F)(F)F)c1	n	n	n	n	n	n	x
COc1ccccc1N(CC(=O)NCCSCc1ccccc1)S(=O)(=O)c1ccc(C)cc1	n	n	n	90	n	n	n
Cc1ccsc1C(=O)N1CCC(N2CCC(C(=O)NCC3CCCO3)CC2)CC1 (centres undefined)	n	n	n	n	n	n	x
CCOC(=O)c1nnc(-c2ccccc2)nc1Sc1ccccc1Cl	n	n	n	102	n	n	76
COc1ccccc1CN1C[C@@H]2C[C@@H](C3=Cc4cc(Cl)ccc4OC3)N3CCC[C@@]23C1=O	n	n	n	56	n	n	n
Cc1cccc(C)c1NC(=O)CNC(=O)c1ccc(N2CCCC2)c([N+](=O)[O-])c1	n	n	n	n	n	n	x
Cc1ccc(-c2cc(C(=O)Nc3ccccn3)c3ccccc3n2)o1	n	n	n	88	n	n	n
COc1ccc(OCC(O)CNS(=O)(=O)c2ccc(NC(C)=O)cc2)cc1 (centres undefined)	n	n	n	n	n	n	x
CCOc1ccc2nc(SC3CC(=O)N(c4ccc(C)cc4)C3=O)sc2c1 (centres undefined)	n	n	n	56	n	n	n
COc1ccc(Br)cc1C(=O)Nc1ccccc1N1CCCC1	n	n	n	n	n	n	x
CCN1CCN(Cc2ccc(NC(=O)c3ccc(C)c(NC(=O)C[C@@H]4NC(=O)[C@H](Cc5ccccc5)NC4=O)c3)cc2C(F)(F)F)CC1	n	n	n	76!	n	n	n
CCOc1ccccc1N(CC(=O)Nc1ccccc1F)S(=O)(=O)c1ccccc1	n	n	n	57	n	n	n
N#Cc1cc(Oc2cccc3cccnc23)c(-n2nnc3ccccc32)cc1C#N	n	n	n	99	n	n	n
Cc1ccc(S(C)(=O)=O)cc1C(=O)NC(C)C1CC2CCC1C2 (centres undefined)	n	n	n	n	n	n	x
CCOc1ccccc1N(CC(=O)N1CCOCC1)S(=O)(=O)c1ccc(SC)cc1	n	n	n	n	n	n	x
